Experimental data from paper PMC11500341 (Scientific Reports, 2024).
No end group written: not given here.

Experiments:
Rac1 [1] = test: Western blot, Rac1 expression; type: cell-based, human; conditions: for % change of protein expression: vs CT; for Rac1 expression (in words): 48 and 72 h
In short: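 MCF-7 cells (DMEM, 10% FBS) were treated per group for 48 and 72 h. Lysate protein was measured by BCA, and 30 µg was run on 10% SDS-PAGE and transferred to PVDF. Blots were blocked in 5% milk/TBS-T for 2 h. Rabbit anti-Rac1 (1:250) and GAPDH (1:500) antibodies were applied overnight at 4 °C, then 2 h at room temperature. HRP secondary (1:4000) and ECL detection followed, with band densitometry.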

[2] = system: Caspase 3/7 in MCF-7 cells; test: Caspase glow 3/7 assay, MCF-7; type: cell-based; conditions: p ≤ 0.0001
[3] = system: Caspase 3/7 in MDA-MB-231 cells; test: Caspase glow 3/7 assay, MDA-MB-231; type: cell-based; conditions: p ≤ 0.0001
In short: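 MDA-MB-231 cells were seeded at 5 × 10^3 per well and adhered overnight. They were exposed to the test compound (P1 75, P2 150, P3 300), Dox 0.2 or Dox + P3 for 24, 48 or 72 h. Caspase-Glo 3/7 reagent (substrate/luciferase) was added, followed by 30–60 min at 25 °C. Luminescence was then read.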

MCF-7 cells [4] = test: Cell migration; type: cell-based; conditions: after 48 h and 72 h
In short: (§1)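 Cells were seeded at 0.2 × 10^6 per 35 mm dish in DMEM with 10% FBS and left to adhere overnight at 37 °C in 5% CO2. Monolayers were scratched with a sterile pipette tip and imaged at time zero. They were then treated: control, 0.05% DMSO vehicle, three test compound levels, doxorubicin, and doxorubicin plus the top level. The scratched area was re-imaged at 24, 48 and 72 h.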

VEGF = test: Western blot, VEGF expression; type: cell-based, human; conditions: MCF-7 and MDA-MB-231; after treatments
In short: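 MCF-7 and MDA-MB-231 lysates were taken 48 h and 72 h after the treatment groups. Protein was quantified by BCA and 30 µg run on 10% SDS-PAGE, then transferred to PVDF. Membranes were blocked 2 h in 5% milk in TBS-T. Mouse anti-human VEGF (1:300, in 5% BSA TBS-T) was applied overnight at 4 °C, then 2 h at room temperature. Detection used HRP goat anti-mouse (1:4000) and ECL, with band densitometry.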

MDA-MB-231 cells [5] = test: Cell migration; type: cell-based; conditions: after 48 h and 72 h
In short: as §1

breast-cancer cells = conditions: cited from earlier work
Rac1 and Tiam1 complex = conditions: cited from earlier work
LIMK1 = LIMK1 concentration in serum and tumor tissue of mice by SPR; type: in vivo, Swiss Albino mice; conditions: 300 μm FGDWS, Mean ± SD
P38α = test: p38α concentration in serum and tumor tissue of mice by SPR; type: in vivo, Swiss Albino mice; conditions: 300 μm FGDWS, Mean ± SD
Cofilin1 = Cofilin1 concentration in serum and tumor tissue of mice by SPR; type: in vivo, Swiss Albino mice; conditions: 300 μm FGDWS, Mean ± SD
Phospho-p38α (Y-182) = test: Phospho-p38α concentration in serum and tumor tissue of mice by SPR; type: in vivo, Swiss Albino mice; conditions: 300 μm FGDWS, Mean ± SD, p-value 0.0001
Phospho-Cofilin1 (S-3) = test: Phospho-Cofilin1 concentration in serum and tumor tissue of mice by SPR; type: in vivo, Swiss Albino mice; conditions: 300 μm FGDWS, Mean ± SD
Rac1 [6] = molecular target: Rac1 (Homo sapiens, UniProt P63000); test: SPR binding of peptide to immobilized Rac1
Rac1 [7] = test: Rac1 concentration in serum and tumor tissue of mice by SPR; type: in vivo, Swiss Albino mice; conditions: tumor tissue lysate; 300 μm FGDWS; Mean ± SD; p-value 0.0001
MDA-MB-231 cells [8] = test: MTT cell viability assay, MDA-MB-231; type: cell-based; conditions: 24, 48 and 72 h
In short: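 MDA-MB-231 cells (passage 28–33; DMEM with 10% FBS and 1% penicillin/streptomycin) were seeded at 5 × 10^3 per well and left overnight. Four test compound doses were added for 24, 48 or 72 h at 37 °C in 5% CO2. MTT (5 mg/ml solution) was added for 4 h, medium removed, formazan dissolved in DMSO and read at 570 nm. Results were expressed as percent viability.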

HEK-293 cells = test: MTT cell viability assay, HEK-293; type: cell-based; conditions: 25-500 μm FGDWS, 24, 48 and 72 h
In short: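 HEK-293 cells (DMEM, 10% FBS, passage 28–33) were seeded at 4 × 10^3 per well and adhered overnight. Test compound was added at 25, 50, 100, 150, 300 and 500 for 24, 48 and 72 h at 37 °C, 5% CO2. MTT (5 mg/ml) was incubated for 4 h, medium removed and DMSO added. Absorbance at 570 nm gave percent viability.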

MCF-7 cells [9] = test: MTT cell viability assay, MCF-7; type: cell-based; conditions: 24, 48 and 72 h
Phospho-LIMK1 (T-508) = test: Phospho-LIMK1 concentration in serum and tumor tissue of mice by SPR; type: in vivo, Swiss Albino mice; conditions: 300 μm FGDWS, Mean ± SD
MDA-MB-231 cells [10] = test: Annexin V-FITC / PI assay, flow cytometry, MDA-MB-231; type: cell-based
In short: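 Cells were seeded at 0.2 × 10^6 per 35 mm dish and treated per group: control, vehicle (0.05% DMSO), test compound P1 75, P2 150, P3 300, Dox 0.2, or Dox + P3. They were then trypsinized, washed twice in PBS and resuspended in 1X binding buffer. Staining was annexin V-FITC for 10 min, then PI (50 µg/ml stock) for 20 min. Flow cytometry gave four-quadrant populations.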

MCF-7 cells [11] = test: Annexin V-FITC / PI assay, flow cytometry, MCF-7; type: cell-based; conditions: 72 h
In short: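 Test compound given to MCF-7 cells (0.2 × 10^6 per 35 mm dish) in these treatment groups: control, 0.05% DMSO vehicle, three test compound levels, doxorubicin, and doxorubicin plus the top level. Cells were trypsinized, washed twice in PBS and resuspended in binding buffer. Annexin V-FITC was added for 10 min, then PI (from a 50 µg/ml stock) for 20 min. Flow cytometry quadrants gave early apoptotic, late apoptotic, necrotic and healthy fractions.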

[12] = MCF-7, 48 h, P3 300 μm / Dox 0.2 μm / Dox + P3 0.2 μm + 300 μm
[13] = MCF-7, 72 h, P3 300 μm / Dox 0.2 μm / Dox + P3 0.2 μm + 300 μm
[14] = MDA-MB-231, 48 h, P3 300 μm / Dox 0.2 μm / Dox + P3 0.2 μm + 300 μm
[15] = MDA-MB-231, 72 h, P3 300 μm / Dox 0.2 μm / Dox + P3 0.2 μm + 300 μm
[16] = tumor tissue lysate, p-value 0.001

## COc1cccc2c1C(=O)c1c(O)c3c(c(O)c1C2=O)C[C@@](O)(C(=O)CO)C[C@@H]3O[C@H]1C[C@H](N)[C@H](O)[C@H](C)O1 [Dox, Doxorubicin, reference compound]
Rac1 [1]; [12]
  % change of protein expression: 13.13%
Rac1 [1]; [13]
  % change of protein expression: 43.31%
Rac1 [1]; [14]
  % change of protein expression: 32.57%
Rac1 [1]; [15]
  % change of protein expression: 31.39%
[2]; [12]
  fold change in RLU with respect to control (caspase 3/7): 1.64
[2]; [13]
  fold change in RLU with respect to control (caspase 3/7): 0.79
[3]; [14]
  fold change in RLU with respect to control (caspase 3/7): 0.84
[3]; [15]
  fold change in RLU with respect to control (caspase 3/7): 1.02
MCF-7 cells [4]
  rate of cell proliferation and migration (ranking): slowest in Dox + P3 followed by Dox, P3, P2 and P1
VEGF
  VEGF expression (in words): downregulated after treatments with peptide and Dox
MDA-MB-231 cells [5]
  rate of cell proliferation and migration (ranking): slowest in Dox + P3 followed by Dox, P3, P2 and P1

## CCN(CC)CCCC(C)Nc1nc(C)cc(Nc2ccc3nc(C)cc(N)c3c2)n1 (centres unmarked) [NSC23766]
breast-cancer cells
  cell cycle arrest and apoptosis: induce G1 cell cycle arrest and apoptosis
Rac1 and Tiam1 complex
  inhibition of Rac1-Tiam1 interaction: inhibits the interactions between Rac1 and Tiam1 complex

## FGDWS [FGDWS]
LIMK1; serum, day 45, p-value 0.0001
  LIMK1 concentration: 6.86 ± 1.46 ng/µL
LIMK1; tumor tissue lysate, p-value 0.005
  LIMK1 concentration: 6.37 ± 1.04 ng/µL
Rac1 [1]; MCF-7, 48 h, P1 75 μm
  % change of protein expression: 1.08%
Rac1 [1]; [12]
  % change of protein expression: 25.84%
Rac1 [1]; MCF-7, 72 h, P1 75 μm
  % change of protein expression: 12.74%
Rac1 [1]; [13]
  % change of protein expression: 31.23%
Rac1 [1]; MCF-7
  Rac1 expression (in words): downregulated significantly with increase in concentration of peptide dose from P1 to P3
Rac1 [1]; MDA-MB-231, 48 h, P1 75 μm
  % change of protein expression: 21.41%
Rac1 [1]; [14]
  % change of protein expression: 36.01%
Rac1 [1]; MDA-MB-231, 72 h, P1 75 μm
  % change of protein expression: 15.03%
Rac1 [1]; [15]
  % change of protein expression: 48.31%
Rac1 [1]; MDA-MB-231
  Rac1 expression (in words): downregulated significantly with increase in concentration of peptide dose from P1 to P3
[2]; MCF-7, 48 h, P1 75 μm
  fold change in RLU with respect to control (caspase 3/7): 0.24
[2]; MCF-7, 48 h, P2 150 μm
  fold change in RLU with respect to control (caspase 3/7): 0.402
[2]; [12]
  fold change in RLU with respect to control (caspase 3/7): 0.93
[2]; MCF-7, 72 h, P1 75 μm
  fold change in RLU with respect to control (caspase 3/7): 0.33
[2]; MCF-7, 72 h, P2 150 μm
  fold change in RLU with respect to control (caspase 3/7): 0.47
[2]; [13]
  fold change in RLU with respect to control (caspase 3/7): 0.66
P38α; serum, day 45, p-value 0.004
  P38α concentration: 3.13 ± 0.96 ng/µL
P38α; [16]
  P38α concentration: 0.97 ± 0.06 ng/µL
[3]; MDA-MB-231, 48 h, P1 75 μm
  fold change in RLU with respect to control (caspase 3/7): 0.16
[3]; MDA-MB-231, 48 h, P2 150 μm
  fold change in RLU with respect to control (caspase 3/7): 0.25
[3]; [14]
  fold change in RLU with respect to control (caspase 3/7): 0.305
[3]; MDA-MB-231, 72 h, P1 75 μm
  fold change in RLU with respect to control (caspase 3/7): 0.35
[3]; MDA-MB-231, 72 h, P2 150 μm
  fold change in RLU with respect to control (caspase 3/7): 0.57
[3]; [15]
  fold change in RLU with respect to control (caspase 3/7): 0.65
Cofilin1; serum, day 45, p-value 0.028
  Cofilin1 concentration: 2.68 ± 0.28 ng/µL
Cofilin1; tumor tissue lysate, p-value 0.0048
  Cofilin1 concentration: 2.83 ± 0.53 ng/µL
MCF-7 cells [4]
  rate of cell proliferation and migration (ranking): slowest in Dox + P3 followed by Dox, P3, P2 and P1
VEGF
  VEGF expression (in words): downregulated after treatments with peptide and Dox
Phospho-p38α (Y-182); serum, day 45
  Phospho-p38α concentration: 2.66 ± 0.16 ng/µL
Phospho-p38α (Y-182); tumor tissue lysate
  Phospho-p38α concentration: 2.77 ± 0.11 ng/µL
Phospho-Cofilin1 (S-3); serum, day 45, p-value 0.006
  Phospho-Cofilin1 concentration: 8.35 ± 1.15 ng/µL
Phospho-Cofilin1 (S-3); [16]
  Phospho-Cofilin1 concentration: 7.14 ± 1.34 ng/µL
Rac1 [6]
  Kd: 0.807 µM
Rac1 [6]; SPR, Rac1 immobilized on CM5 (4000 RU), BIAevaluation 3.0
  KA (association constant): 1.24e+06 M⁻¹
Rac1 [7]
  Rac1 concentration: 0.72 ± 0.02 ng/µL
MDA-MB-231 cells [8]
  cell viability, dose and time dependence: decreased in dose dependent manner with time
HEK-293 cells
  toxic effect on normal cells: no toxic effect
MCF-7 cells [9]
  cell viability, dose and time dependence: decreased in dose dependent manner with time
MDA-MB-231 cells [5]
  rate of cell proliferation and migration (ranking): slowest in Dox + P3 followed by Dox, P3, P2 and P1
Phospho-LIMK1 (T-508); serum, day 45, p-value 0.008
  Phospho-LIMK1 concentration: 7.58 ± 2.25 ng/µL
Phospho-LIMK1 (T-508); [16]
  Phospho-LIMK1 concentration: 8.01 ± 1.22 ng/µL
MDA-MB-231 cells [10]; 72 h
  population of apoptotic cells, dose dependence: increased with increasing FGDWS doses P1 to P3
MDA-MB-231 cells [10]; higher dose of peptide (P3 300 μm), or in combination with Dox
  apoptotic cell population: 38.3%
MCF-7 cells [11]
  population of apoptotic cells, dose dependence: increased with increasing FGDWS doses P1 to P3
